Test results reported in ChEMBL document CHEMBL1629611, “Activity of levofloxacin alone and in combination with a DnaK inhibitor against gram-negative rods, including levofloxacin-resistant strains” (2009).
Bridges are numbered along the chain shown (N, C = ends). Roman numbers before positions name the chains, in order. [ ]: non-standard residue; d: D form. NMeR = CN[C@@H](CCCNC(=N)N)C(=O)O; Api = NC1(C(=O)O)CCNCC1; Dab = NCC[C@H](N)C(=O)O

Tests used:
Assay type in all cases: functional
Citrobacter freundii [1] = test: Antimicrobial activity against Citrobacter freundii E384 by broth macrodilution method
Procedure, shortened: (§1)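 MIC by CLSI-approved broth macrodilution in one-quarter-strength cation-adjusted Mueller Hinton broth, each drug tested alone. Clinical gram-negative isolates were stored frozen at −70°C in double-strength skim milk before testing.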

Escherichia coli [2] = test: Antimicrobial activity against Escherichia coli E413 by broth macrodilution method
Procedure, shortened: (§2)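 CLSI-approved broth macrodilution in one-quarter-strength cation-adjusted Mueller Hinton broth. Each drug was tested alone against each clinical gram-negative isolate to give the MIC. Strains were stored frozen at −70°C in double-strength skim milk before testing.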

Pseudomonas aeruginosa [3] = test: Antimicrobial activity against Pseudomonas aeruginosa P335 by broth macrodilution method; procedure, shortened: as §1
Klebsiella pneumoniae [4] = test: Antimicrobial activity against Klebsiella pneumoniae E353 by broth macrodilution method; procedure, shortened: as §2
Escherichia coli [5] = test: Antimicrobial activity against Escherichia coli E436 by broth macrodilution method; procedure, shortened: as §2
Enterobacter cloacae [6] = test: Antimicrobial activity against Enterobacter cloacae E373 by broth macrodilution method; procedure, shortened: as §1
Klebsiella pneumoniae [7] = test: Antimicrobial activity against Klebsiella pneumoniae E371 by broth macrodilution method; procedure, shortened: as §2
Klebsiella pneumoniae [8] = test: Antimicrobial activity against Klebsiella pneumoniae E427 by broth macrodilution method; procedure, shortened: as §2
Enterobacter cloacae [9] = test: Antimicrobial activity against Enterobacter cloacae E397 by broth macrodilution method; procedure, shortened: as §1
Klebsiella pneumoniae [10] = test: Antimicrobial activity against Klebsiella pneumoniae E364 by broth macrodilution method; procedure, shortened: as §2
Klebsiella pneumoniae [11] = test: Antimicrobial activity against Klebsiella pneumoniae E354 by broth macrodilution method; procedure, shortened: as §1
Klebsiella pneumoniae [12] = test: Antimicrobial activity against Klebsiella pneumoniae E367 by broth macrodilution method; procedure, shortened: as §2
Escherichia coli [13] = test: Antimicrobial activity against Escherichia coli E351 by broth macrodilution method; procedure, shortened: as §1
Escherichia coli [14] = test: Antimicrobial activity against Escherichia coli E410 by broth macrodilution method; procedure, shortened: as §1
Escherichia coli [15] = test: Antimicrobial activity against Escherichia coli E425 by broth macrodilution method; procedure, shortened: as §2
Escherichia coli [16] = test: Antimicrobial activity against Escherichia coli E434 by broth macrodilution method; procedure, shortened: as §2
Klebsiella pneumoniae [17] = test: Antimicrobial activity against Klebsiella pneumoniae E363 by broth macrodilution method; procedure, shortened: as §1
Klebsiella pneumoniae [18] = test: Antimicrobial activity against Klebsiella pneumoniae E422 by broth macrodilution method; procedure, shortened: as §1
Klebsiella pneumoniae [19] = test: Antimicrobial activity against Klebsiella pneumoniae E431 by broth macrodilution method; procedure, shortened: as §2
Klebsiella pneumoniae [20] = test: Antimicrobial activity against Klebsiella pneumoniae E411 by broth macrodilution method; procedure, shortened: as §2
Klebsiella pneumoniae [21] = test: Antimicrobial activity against Klebsiella pneumoniae E372 by broth macrodilution method; procedure, shortened: as §2
Escherichia coli [22] = test: Antimicrobial activity against Escherichia coli E412 by broth macrodilution method; procedure, shortened: as §2
Escherichia coli [23] = test: Antimicrobial activity against Escherichia coli E435 by broth macrodilution method; procedure, shortened: as §2
Escherichia coli [24] = test: Antimicrobial activity against Escherichia coli E408 by broth macrodilution method; procedure, shortened: as §2
Escherichia coli [25] = test: Antimicrobial activity against Escherichia coli E393 by broth macrodilution method; procedure, shortened: as §1
Escherichia coli [26] = test: Antimicrobial activity against Escherichia coli E424 by broth macrodilution method; procedure, shortened: as §2
Escherichia coli [27] = test: Antimicrobial activity against Escherichia coli E395 by broth macrodilution method; procedure, shortened: as §1
Klebsiella pneumoniae [28] = test: Antimicrobial activity against Klebsiella pneumoniae E433 by broth macrodilution method; procedure, shortened: as §1
Klebsiella pneumoniae [29] = test: Antimicrobial activity against Klebsiella pneumoniae E369 by broth macrodilution method; procedure, shortened: as §2
Escherichia coli [30] = test: Antimicrobial activity against Escherichia coli E409 by broth macrodilution method; procedure, shortened: as §2
Klebsiella pneumoniae [31] = test: Antimicrobial activity against Klebsiella pneumoniae E426 by broth macrodilution method; procedure, shortened: as §2
Escherichia coli [32] = test: Antimicrobial activity against Escherichia coli E430 by broth macrodilution method; procedure, shortened: as §2
Klebsiella pneumoniae [33] = test: Antimicrobial activity against Klebsiella pneumoniae E370 by broth macrodilution method; procedure, shortened: as §2
Escherichia coli [34] = test: Antimicrobial activity against Escherichia coli E396 by broth macrodilution method; procedure, shortened: as §1
Escherichia coli [35] = test: Antimicrobial activity against Escherichia coli E394 by broth macrodilution method; procedure, shortened: as §2
Citrobacter freundii [36] = test: Antimicrobial activity against Citrobacter freundii E400 by broth macrodilution method; procedure, shortened: as §2
Klebsiella pneumoniae [37] = test: Antimicrobial activity against Klebsiella pneumoniae E368 by broth macrodilution method; procedure, shortened: as §2
Pseudomonas aeruginosa [38] = test: Antimicrobial activity against Pseudomonas aeruginosa P330 by broth macrodilution method; procedure, shortened: as §1
Klebsiella pneumoniae [39] = test: Antimicrobial activity against Klebsiella pneumoniae E356 by broth macrodilution method; procedure, shortened: as §1
Klebsiella pneumoniae [40] = test: Antimicrobial activity against Klebsiella pneumoniae E366 by broth macrodilution method; procedure, shortened: as §1
Escherichia coli [41] = test: Antimicrobial activity against Escherichia coli E346 by broth macrodilution method; procedure, shortened: as §1
Escherichia coli [42] = test: Antimicrobial activity against Escherichia coli E437 by broth macrodilution method; procedure, shortened: as §1
Klebsiella pneumoniae [43] = test: Antimicrobial activity against Klebsiella pneumoniae E432 by broth macrodilution method; procedure, shortened: as §1
Escherichia coli [44] = test: Antimicrobial activity against Escherichia coli E342 by broth macrodilution method; procedure, shortened: as §1
Escherichia coli [45] = test: Antimicrobial activity against Escherichia coli E439 by broth macrodilution method; procedure, shortened: as §1
Klebsiella pneumoniae [46] = test: Antimicrobial activity against Klebsiella pneumoniae E428 by broth macrodilution method; procedure, shortened: as §1
Klebsiella pneumoniae [47] = test: Antimicrobial activity against Klebsiella pneumoniae E362 by broth macrodilution method; procedure, shortened: as §1
Escherichia coli [48] = test: Antimicrobial activity against Escherichia coli E438 by broth macrodilution method; procedure, shortened: as §1
Klebsiella pneumoniae [49] = test: Antimicrobial activity against Klebsiella pneumoniae E418 by broth macrodilution method; procedure, shortened: as §1
Escherichia coli [50] = test: Antimicrobial activity against Escherichia coli E341 by broth macrodilution method; procedure, shortened: as §1

Compound `C[C@H]1COc2c(N3CCN(C)CC3)c(F)cc3c(=O)c(C(=O)O)cn1c23.C[C@H]1COc2c(N3CCN(C)CC3)c(F)cc3c(=O)c(C(=O)O)cn1c23.O` [LEVOFLOXACIN] has an MIC (Citrobacter freundii [1]) of 0.125 µg/mL, an MIC (Escherichia coli [2]) of 8 µg/mL and an MIC (Pseudomonas aeruginosa [3]) of 16 µg/mL. For the same compound, the MIC (Klebsiella pneumoniae [4]) was 0.25 µg/mL, the MIC (Escherichia coli [5]) was 0.125 µg/mL and the MIC (Enterobacter cloacae [6]) was 0.06 µg/mL. For the same compound, the MIC (Klebsiella pneumoniae [7]) was 32 µg/mL, the MIC (Klebsiella pneumoniae [8]) was 2 µg/mL and the MIC (Enterobacter cloacae [9]) was 16 µg/mL. The MIC (Klebsiella pneumoniae [10]) was 2 µg/mL, the MIC (Klebsiella pneumoniae [11]) was 16 µg/mL and the MIC (Klebsiella pneumoniae [12]) was 0.25 µg/mL. For the same compound, the MIC (Escherichia coli [13]) was 16 µg/mL, the MIC (Escherichia coli [14]) was 4 µg/mL and the MIC (Escherichia coli [15]) was 2 µg/mL. For the same compound, the MIC (Escherichia coli [16]) was 0.125 µg/mL, the MIC (Klebsiella pneumoniae [17]) was 0.06 µg/mL and the MIC (Klebsiella pneumoniae [18]) was 16 µg/mL. It also gave an MIC (Klebsiella pneumoniae [19]) of 4 µg/mL, an MIC (Klebsiella pneumoniae [20]) of 2 µg/mL and an MIC (Klebsiella pneumoniae [21]) of 0.25 µg/mL. For the same compound, the MIC (Escherichia coli [22]) was 8 µg/mL, the MIC (Escherichia coli [23]) was 0.125 µg/mL and the MIC (Escherichia coli [24]) was 32 µg/mL. The MIC (Escherichia coli [25]) was 16 µg/mL, the MIC (Escherichia coli [26]) was 0.25 µg/mL and the MIC (Escherichia coli [27]) was 16 µg/mL. It also gave an MIC (Klebsiella pneumoniae [28]) of 16 µg/mL, an MIC (Klebsiella pneumoniae [29]) of 64 µg/mL and an MIC (Escherichia coli [30]) of 8 µg/mL. It also gave an MIC (Klebsiella pneumoniae [31]) of 4 µg/mL, an MIC (Escherichia coli [32]) of 0.125 µg/mL and an MIC (Klebsiella pneumoniae [33]) of 32 µg/mL. For the same compound, the MIC (Escherichia coli [34]) was 16 µg/mL, the MIC (Escherichia coli [35]) was 32 µg/mL and the MIC (Citrobacter freundii [36]) was 32 µg/mL. The MIC (Klebsiella pneumoniae [37]) was 8 µg/mL.
“I: H-[Api]DKGSYLPRPTPPRPIYN[NMeR]N[Dab]-NH2 / II: H-[Api]DKGSYLPRPTPPRPIYN[NMeR]N (amide I:21-II:C)” was tested, and the MIC (Pseudomonas aeruginosa [38]) was 256 µg/mL, the MIC (Citrobacter freundii [1]) was 512 µg/mL and the MIC (Escherichia coli [2]) was 32 µg/mL. The MIC (Pseudomonas aeruginosa [3]) was 128 µg/mL, the MIC (Klebsiella pneumoniae [4]) was 4 µg/mL and the MIC (Escherichia coli [5]) was 8 µg/mL. The MIC (Klebsiella pneumoniae [39]) was 8 µg/mL, the MIC (Enterobacter cloacae [6]) was 4 µg/mL and the MIC (Klebsiella pneumoniae [40]) was 16 µg/mL. The MIC (Klebsiella pneumoniae [7]) was 32 µg/mL, the MIC (Klebsiella pneumoniae [8]) was 8 µg/mL and the MIC (Escherichia coli [41]) was 64 µg/mL. For the same compound, the MIC (Escherichia coli [42]) was 4 µg/mL, the MIC (Enterobacter cloacae [9]) was 8 µg/mL and the MIC (Klebsiella pneumoniae [43]) was 128 µg/mL. The MIC (Escherichia coli [44]) was 256 µg/mL, the MIC (Klebsiella pneumoniae [10]) was 8 µg/mL and the MIC (Klebsiella pneumoniae [11]) was 8 µg/mL. It also gave an MIC (Escherichia coli [45]) of 8 µg/mL, an MIC (Klebsiella pneumoniae [12]) of 16 µg/mL and an MIC (Escherichia coli [13]) of 32 µg/mL. It also gave an MIC (Escherichia coli [14]) of 4 µg/mL, an MIC (Escherichia coli [15]) of 32 µg/mL and an MIC (Escherichia coli [16]) of 8 µg/mL. The MIC (Klebsiella pneumoniae [17]) was 4 µg/mL, the MIC (Klebsiella pneumoniae [18]) was 32 µg/mL and the MIC (Klebsiella pneumoniae [19]) was 4 µg/mL. For the same compound, the MIC (Klebsiella pneumoniae [20]) was 8 µg/mL, the MIC (Klebsiella pneumoniae [46]) was 8 µg/mL and the MIC (Klebsiella pneumoniae [21]) was 4 µg/mL. For the same compound, the MIC (Escherichia coli [22]) was 8 µg/mL, the MIC (Escherichia coli [23]) was 8 µg/mL and the MIC (Escherichia coli [24]) was 16 µg/mL. The MIC (Klebsiella pneumoniae [47]) was 4 µg/mL, the MIC (Escherichia coli [25]) was 16 µg/mL and the MIC (Escherichia coli [26]) was 64 µg/mL. The MIC (Escherichia coli [27]) was 32 µg/mL, the MIC (Klebsiella pneumoniae [28]) was 8 µg/mL and the MIC (Klebsiella pneumoniae [29]) was 8 µg/mL. For the same compound, the MIC (Escherichia coli [48]) was 8 µg/mL, the MIC (Klebsiella pneumoniae [49]) was 8 µg/mL and the MIC (Escherichia coli [30]) was 16 µg/mL. The MIC (Klebsiella pneumoniae [31]) was 4 µg/mL, the MIC (Escherichia coli [50]) was 16 µg/mL and the MIC (Escherichia coli [32]) was 16 µg/mL. It also gave an MIC (Klebsiella pneumoniae [33]) of 4 µg/mL, an MIC (Escherichia coli [34]) of 16 µg/mL and an MIC (Escherichia coli [35]) of 32 µg/mL. It also gave an MIC (Citrobacter freundii [36]) of 8 µg/mL and an MIC (Klebsiella pneumoniae [37]) of 8 µg/mL.
